# PolyA inh: inhibitors of polyadenylation in S. cerevisiae; S. cerevisiae SKY197-pL101 polyadenylation reporter, beta-gal luminescence; efflux-impaired pdr1/pdr3 knockout yeast; score 100 = 6 SD above DMSO; activity score, % at 12 µM; 300,000 compounds, 0.02% hits; AID 1875;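 active = lowest replicate activity score at least 50, where 100 means six control SD above control mean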;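 also: yeast exposed to compound for 9 h at 30 °C; higher score means more reporter readthrough which indicates perturbed polyadenylation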
# Pemphigus Ab inh: blocks pemphigus antibody binding to human desmoglein-3; P32926; DSG3-coupled beads, scFv-anti-DSG3-GFP binding, flow cytometry; hits give low values; binding (percent of control), % at 10 µM; 310,000 compounds, 0.48% hits;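 active = binding more than 3 SD below its plate's average and above zero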;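 also: hits lower antibody fragment binding to DSG3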
# NLRP3 yeast inh: NALP3 inhibition in yeast; 330,000 compounds, 0.39% hits; AID 2825; inhibition, % at 10 µM; Yeast reconstituted NLRP3/ASC/caspase-1, beta-gal luminescence, 24 h;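 active = inhibition of 50% or more; inactive = inhibition below 50%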;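 also: plate controls were induced DMSO wells for no effect and uninduced yeast grown without galactose for full effect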
# ALR inh: blocks human ALR sulfhydryl oxidase activity | P55789 | purified ALR, DTT oxidation, H2O2 HRP-luminol luminescence | inhibition, % (test concentration not listed) | 290,000 compounds, 3.8% hits | AID 485317;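 active = mean replicate inhibition above about 79%, with every replicate also reaching it, limit read from the data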
# Target sequence (P55789 whole entry, looked up): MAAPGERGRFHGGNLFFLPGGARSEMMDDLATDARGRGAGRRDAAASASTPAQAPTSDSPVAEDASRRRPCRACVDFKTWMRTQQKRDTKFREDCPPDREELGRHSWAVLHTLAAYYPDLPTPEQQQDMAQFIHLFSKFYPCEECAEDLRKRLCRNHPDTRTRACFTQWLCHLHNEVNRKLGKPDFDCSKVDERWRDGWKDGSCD
# Arr AP2 block: inhibitors of human beta-arrestin and AP2 interaction | FITC-arrestin peptide / GST-AP2 beads, flow cytometry; AP2 beta2 appendage carries R879A mutation | inhibition, % at 10 µM | 340,000 compounds, 0.31% hits | AID 504490;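 active = inhibition above a set limit, near 3 SD of compounds lacking own fluorescence, cut at about 54% in these data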;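 also: plate controls were DMSO wells for no effect and 5 µM unlabelled arrestin peptide for full effect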
#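 System: GST-AP2 R879A glutathione beads; medium: PBS, Tween 20 0.05%, BSA 0.1%; reagent: fluorescein-tagged arrestin peptide at 50 nM final; schedule: pre-incubation 12 min, peptide binding 1 h, room temperature; detection: flow cytometry, FL1 (488/535 nm); read-out: inhibition as reduced fluorescein signal on beads, percent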
# NALP1 inh: inhibitors of NALP1 inflammasome in yeast; S. cerevisiae NALP1/ASC/caspase-1 growth, X-gal OD620, 72 h; inhibition, % at 10 µM; 280,000 compounds, 0.61% hits; in the data active = inhibition mostly above about 24%, no sharp cut-off; inactive = mostly below about 32%
# * hit, by the source's call; x = not tested or not shown. Most compounds without a hit are left out; they make up all but 4.6% or so of the library.
SMILES,PolyA inh,Pemphigus Ab inh,NLRP3 yeast inh,ALR inh,Arr AP2 block,NALP1 inh
CN(C)c1ccc(CNC(=O)c2cc(S(=O)(=O)N3CCOCC3)cn2C)cc1,21,102,16,98*,2,0
N#Cc1c(-c2ccccc2)nc(SCC(=O)Nc2ccccc2)[nH]c1=O,x,103,x,98*,11,23
O=C(c1ccco1)N1CCCC(N2CCN(c3ccccc3F)CC2)C1 (configuration not stated),11,x,21,4,-16,9
CCCc1nc(SCC(=O)Nc2nc3c(s2)CCCC3)c2ccccc2n1,25,101,4,99*,5,7
COc1ccc(/C=C(\C#N)C(=O)NCC2CCCO2)cc1OC (configuration not stated),3,109,-2,37,3,23
S=c1[nH]nc(Nc2cccc3ccccc23)s1,5,99,-1,97*,-21,-27
CCSc1nnnn1-c1ccccc1,13,99,-3,-4,0,2
CC(=O)c1ccc(NC(=O)CSc2ccsc2[N+](=O)[O-])cc1,-12,69*,x,x,23,5
O=C(Nc1ccc(N2CCOCC2)cc1)c1cccc(-n2cnnc2)c1,7,x,5,1,16,21
C=CCOc1cccc(C(=O)N2CCCC(Nc3ccc4c(c3)OCCO4)C2)c1 (configuration not stated),-11,104,21,91*,22,7
Fc1ccccc1Nc1n[nH]c(=S)s1,3,98,16,99*,11,-34
Cc1cc(SCC(=O)c2ccc(O)c(O)c2)n2nc(C)c(-c3ccccc3)c2n1,16,105,11,96*,6,x
Cc1ccc(NCc2nc3ccccc3n2C)cc1C,-2,99,27,98*,0,17
COc1ccccc1C(NC(C)=O)c1c(O)ccc2ccc(O)cc12 (configuration not stated),16,114,0,95*,26,x
CCOC(=O)CC1=CCc2c1ccc(OC)c2OC,x,x,x,x,8,x
Cc1ccc(CNC(=O)CCS(=O)(=O)c2ccc(Br)s2)cc1,-16,97,8,-5,7,43*
COc1ccc(-c2nc(C#N)c(N3CCC(C)CC3)o2)cc1,8,96,20,-1,21,28
O=C(C(=NNc1ccccc1)c1ccccc1)c1ccccc1,x,99,x,x,-18,x
C=CCNC(=O)c1sccc1Oc1ccc(F)cc1[N+](=O)[O-],15,105,-6,-19,-22,3
Cc1cc(-c2ccccc2)nc2cc(C(=O)NCc3ccco3)nn12,12,109,21,93*,20,20
Nc1nc(SCC(=O)OCc2ccccc2)[nH]c(=O)c1NC(=O)c1ccco1,4,100,10,100*,-4,x
Cc1cc(NS(=O)(=O)c2ccc(Nc3nc(-c4sc(N)nc4C)cs3)cc2)no1,-3,98,29,99*,-11,10
CC(=O)Nc1ccc(S(=O)(=O)NNC(=S)NCC2CCCO2)cc1 (configuration not stated),-10,112,11,90*,-10,1
CN(C)S(=O)(=O)c1ccc(NC(=O)CN2C(=O)NC(Cc3ccccc3)C2=O)cc1 (configuration not stated),x,103,5,2,27,x
COC(=O)c1ccc(S(=O)(=O)N2CCc3ccccc32)cc1,4,123,30,-22,4,-2
Cc1ccc(NC(=O)CSc2nc(O)cc(=O)n2-c2ccc(C)cc2)cc1,7,95,15,100*,2,-11
Cc1ccc(NC2CCCN(C(=O)c3ccc4[nH]ccc4c3)C2)cc1C (configuration not stated),-13,101,20,88*,7,24
N#C/C(=C/c1ccc(-c2cc([N+](=O)[O-])ccc2Cl)o1)C(N)=O,-12,75*,11,-5,-2,x
Cc1ccc(C)c(-n2c(-c3cccnc3)n[nH]c2=S)c1,12,297,5,47,35,11
